Plk1 PBD FP: Plk1 polo box domain binding inhibitors, primary screen, biochemical, fluorescence polarization | actives 0.13% (n = 97,000) | AID 693, 2007 | Plk1 PBD phosphopeptide binding | inhibition, %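 (tested at about 20 µM)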; in the data active means inhibition above about 34%, passing the limit was not always enough
PLK1 kinase inh: human PLK1 kinase inhibitors, primary screen, biochemical, TR-FRET; Serine/threonine-protein kinase PLK1 (Homo sapiens), P53350; recombinant PLK1 kinase, TR-FRET peptide phosphorylation; inhibition, % at 10 µM; actives 0.53% (n = 97,000); AID 619, 2007;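 active means inhibition of 50% or more in the single-concentration screen; inactive means inhibition below 50%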;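 further: 0% = DMSO max control and 100% = H-89 dihydrochloride min control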
HIV Rev-RRE inh: HIV-1 Rev-RRE binding inhibitors, primary screen, biochemical, FRET, protein-RNA interaction | Rev peptide-RRE RNA binding | P05866 | actives 0.79% (n = 97,000) | inhibition, % at 8 µM;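 active means inhibition above the screen-wide mean plus 3 SD, cut at about 35% in these data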;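 further: 0% = median DMSO wells and 100% = median Neomycin B control wells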
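Test system: Cy5-tagged RRE RNA duplex with fluorescein-tagged Rev peptide; Probe or stimulus: labelled Rev peptide; Schedule: 5 min preincubation and 15 min binding, 25 °C; Signal: FRET fluorescence readout; Evaluation: % inhibition from 671/540 nm acceptor-to-donor ratio, scaled between controls; Control set: DMSO and neomycin B.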
FAK inh: FAK kinase inhibitors, primary screen, biochemical. Focal adhesion kinase 1 (Homo sapiens), Q05397. biochemical FAK kinase activity assay. inhibition, %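 (tested at 7 µM)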. actives 0.84% (n = 97,000); in the data active means inhibition above about 19%;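 further: 0% = DMSO and 100% = reference compound high control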
EphB4 antag: EphB4-ephrin-B2 interaction antagonists, primary screen, biochemical, TNYL-RAW peptide probe, fluorescence polarization; actives 0.15% (n = 97,000); Ephrin type-B receptor 4 (Homo sapiens), P54760; EphB4 LBD / TNYL-RAW-Alexa532 peptide; inhibition, % at 7 µM;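 active means inhibition above the screen-wide mean inhibition plus 3 SD, cut at about 15% in these data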;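 further: 0% = DMSO wells and 100% = excess unlabeled TNYL-RAW peptide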
DAT uptake mod: changed hDAT dopamine uptake under cocaine IC80, either direction, primary screen, cocaine antagonist project, cell-based, LLC-PK1 hDAT, [14C]-dopamine uptake, MLSMR. AID 449768, 2010. actives 1.3% (n = 110,000). Sodium-dependent dopamine transporter (Homo sapiens), Q01959. B-score at 10 µM. LLC-PK1 hDAT cells, [14C]-dopamine uptake with cocaine IC80; actives deviate in either direction;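 active means Z score or B-score, a plate-position-corrected score, falls beyond the plate's 99.7% confidence bounds, in either direction; inactive means both scores lie inside the 99.7% bounds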;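 further: scored against the spread of the other compound wells on the same plate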
Active calls of the source: *; [ ] = remark or other dose. An excerpt weighted towards active compounds, which were near 3.2% of everything screened.

Screening COc1ccc(N=Nc2nc3ccc(Br)cc3n2C)cc1 returned Plk1 PBD FP 40, PLK1 kinase inh -4, HIV Rev-RRE inh 101*[fluorescence artefact?], FAK inh 3 and EphB4 antag -11.
Screening CCOC(=O)C1=NN(c2ccc(OC)cc2)C(c2ccccc2)CC1=O (stereo unspecified) returned Plk1 PBD FP -42, PLK1 kinase inh -7, HIV Rev-RRE inh 3, FAK inh 0, EphB4 antag 3 and DAT uptake mod -8.6*.
For COc1cccc(-n2ccnc2SCC(=O)Nc2cc(OC)ccc2OC)c1 the results were Plk1 PBD FP -10, PLK1 kinase inh -9, HIV Rev-RRE inh 11, FAK inh 2, EphB4 antag -3 and DAT uptake mod 1.5*.
`CCCCNC(=O)c1sc2ncnc(N3CCc4ccccc4C3)c2c1C` gave Plk1 PBD FP 0, PLK1 kinase inh 0, HIV Rev-RRE inh 1, FAK inh 14, EphB4 antag -2 and DAT uptake mod 4.2*.
Screening Cc1cccc(OCc2nc(C#N)c(N3CC(C)CC(C)C3)o2)c1 (stereo unspecified) returned Plk1 PBD FP 9, PLK1 kinase inh 61*, HIV Rev-RRE inh 13, FAK inh 4, EphB4 antag 1 and DAT uptake mod 0.72.
O=C1CC(N2CCN(c3cccc(C(F)(F)F)c3)CC2)C(=O)N1c1ccccc1 (stereo unspecified) was read as Plk1 PBD FP -31, PLK1 kinase inh 2, HIV Rev-RRE inh 5, FAK inh -6, EphB4 antag 0 and DAT uptake mod -1.2.
Screening CN1Cc2sc(N)c(C#N)c2CC1(C)C returned Plk1 PBD FP -34, PLK1 kinase inh -7, HIV Rev-RRE inh 77*, FAK inh 7, EphB4 antag -3 and DAT uptake mod 0.089.
For O=C1CSC(c2cn(-c3ccccc3)nc2-c2ccccc2)N1Cc1ccco1 (stereo unspecified) the results were Plk1 PBD FP -7, PLK1 kinase inh -5, HIV Rev-RRE inh 8, FAK inh -1, EphB4 antag 0 and DAT uptake mod -0.049.
CCN(C(=S)Nc1ccccc1F)C1CCCCC1 was read as Plk1 PBD FP -4, PLK1 kinase inh -8, HIV Rev-RRE inh 3, FAK inh -8, EphB4 antag -3 and DAT uptake mod -0.048.
For C1CSC2(N1)C1CC3CC(C1)CC2C3 (stereo unspecified) the results were Plk1 PBD FP 12, PLK1 kinase inh -8, HIV Rev-RRE inh 8, FAK inh -2, EphB4 antag -7 and DAT uptake mod 0.39.
`CN1CC=C2C(C#N)=C(N)C(C#N)(C#N)[C@H](c3ccoc3)[C@H]2C1` gave Plk1 PBD FP -32, PLK1 kinase inh 16, HIV Rev-RRE inh 42*, FAK inh 3, EphB4 antag -4 and DAT uptake mod 0.11.
CC1(C)CC2CC(C)(CN2C(=O)COc2cccc3ccccc23)C1 (stereo unspecified) was read as Plk1 PBD FP 2, PLK1 kinase inh -3, HIV Rev-RRE inh 10, FAK inh 1, EphB4 antag -4 and DAT uptake mod -0.26.
CCOc1ccc2[nH]c(=O)c(C(c3nnnn3Cc3ccco3)N3CCCC(C)C3)cc2c1 (stereo unspecified) was read as Plk1 PBD FP 10, PLK1 kinase inh -4, HIV Rev-RRE inh 6, FAK inh -8, EphB4 antag -2 and DAT uptake mod 2.5*.
For CCOC(=O)C1=C(CS(=O)(=O)c2ccc(F)c(C)c2)NC(=O)NC1c1ccc(O)c(O)c1 (stereo unspecified) the results were DAT uptake mod -0.22.
`CCOc1c2ccc(C(=O)NCc3ccc4c(c3)OCO4)cc2nn1CCOC` gave Plk1 PBD FP -16, PLK1 kinase inh -12, HIV Rev-RRE inh 6, FAK inh -4, EphB4 antag 0 and DAT uptake mod 0.43.
CC(C)CC(=O)O/N=C1\C(=O)N(Cc2ccc(Cl)cc2)c2ccc([N+](=O)[O-])cc21 was read as Plk1 PBD FP 3, PLK1 kinase inh -8, HIV Rev-RRE inh 15, FAK inh 2, EphB4 antag -7 and DAT uptake mod -0.7.
Cc1ccc(C(=O)Nc2nc(C(C)(C)C)cs2)s1 was read as Plk1 PBD FP 15, PLK1 kinase inh -6, HIV Rev-RRE inh 10, FAK inh -1, EphB4 antag 3 and DAT uptake mod 0.36.
Screening CC(C)c1nc(SCC(=O)Nc2ccc(N3CCOCC3)cc2)c2ccccc2n1 returned Plk1 PBD FP 3, PLK1 kinase inh -6, HIV Rev-RRE inh -6, FAK inh 34*, EphB4 antag -5 and DAT uptake mod 0.4.
`O=S(=O)(NC1CC1)c1ccc(S(=O)(=O)N(Cc2ccccn2)C2CCCC2)cc1` gave Plk1 PBD FP -8, PLK1 kinase inh -1, HIV Rev-RRE inh 0, FAK inh -2, EphB4 antag 0 and DAT uptake mod 0.7.
COc1ccc(OC)c(/C=c2\sc3nc(-c4cccs4)nn3c2=O)c1 was read as Plk1 PBD FP 5, PLK1 kinase inh 22, HIV Rev-RRE inh 57*, FAK inh 0, EphB4 antag -10 and DAT uptake mod -0.63.
Screening CCOc1cc(NS(=O)(=O)c2ccccc2)c(OCC)cc1NC(=O)c1ccco1 returned Plk1 PBD FP 16, PLK1 kinase inh -6, HIV Rev-RRE inh 10, FAK inh -1, EphB4 antag 5 and DAT uptake mod -0.52.
Screening CN(C=O)CP(=O)(O)CCN1CCCC1=O returned Plk1 PBD FP -20, PLK1 kinase inh -3, HIV Rev-RRE inh 6, FAK inh -1 and EphB4 antag 3.
FC(F)Sc1ccc(Nc2ncnc3nc[nH]c23)cc1 was read as Plk1 PBD FP 9, PLK1 kinase inh 60*, HIV Rev-RRE inh -4, FAK inh 10, EphB4 antag -6 and DAT uptake mod 0.022.
For CC(O)[C@H]1CN=C(N)N1CCCCC1CCCCC1 (stereo partly specified) the results were DAT uptake mod -4.7*.
For Cc1cc(C)n2cc(CSc3nc4cc(Cl)ccc4o3)nc2n1 the results were Plk1 PBD FP 7, PLK1 kinase inh -7, HIV Rev-RRE inh 2, FAK inh 2, EphB4 antag -1 and DAT uptake mod 4*.
CCOC(=O)c1ccc2[nH]cc(C(C)=O)c(=O)c2c1 was read as Plk1 PBD FP -17, PLK1 kinase inh -7, HIV Rev-RRE inh 53*, FAK inh 6, EphB4 antag -3 and DAT uptake mod 0.015.
CC/C(=C\C(=O)c1ccncc1)Nc1ccc(O)cc1 was read as Plk1 PBD FP -24, PLK1 kinase inh -5, HIV Rev-RRE inh 1, FAK inh 2, EphB4 antag -1 and DAT uptake mod 3*.
